Publication PMC6045484 (ACS Omega, 2018)
≈ marks a conversion by molar mass, not a printed value.

Key:
[1] = test system: SK-MEL, KB, BT-549, SK-OV-3, VERO and LLC-PK1 cells; test: cytotoxicity, neutral red uptake assay; type: cell-based, mammalian; details: highest test concentration 4760 ng/mL
Method in brief: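 Cells seeded at 25 000/well and allowed 24 h to reach confluence. Test compound was then added and incubated 48 h. Viable cells were counted by a modified neutral red uptake method. The panel was four human cancer lines and two noncancerous mammalian kidney lines. Doxorubicin served as positive control and DMSO as negative control.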

[2] = test system: A. fumigatus ATCC 90906; test: in vitro antifungal activity; type: cell-based, Aspergillus fumigatus; details: Aspergillus fumigatus; for IC50: ATCC90906, read-out: A. fumigatus IC50; for MFC: ATCC90906, read-out: A. fumigatus MFC; for MIC: ATCC90906, read-out: A. fumigatus MIC
Method in brief: (§1)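 Modified NCCLS broth method in Sabouraud dextrose. Inoculum set by OD630 to 1.5 × 10^3 CFU/mL. Test compound serially diluted in 20% DMSO/saline, duplicate wells, up to 20 μg/mL. Incubated 70–74 h at 35 °C; 530 nm read before and after. IC50 is 50% growth inhibition; MIC is no detectable growth. MFC from clear wells subcultured on agar. Amphotericin B control.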

[3] = test system: P. falciparum (W2); test: in vitro antimalarial activity, plasmodial LDH; type: cell-based, Plasmodium falciparum; details: Plasmodium falciparum, W2, 72 h, read-out: P. falciparum (W2) IC50, CQ-resistant W2 strain, 72 h
Method in brief: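 P. falciparum-infected erythrocytes (2% parasitemia, 2% hematocrit) in RPMI 1640 with 10% human serum and 60 μg/mL amikacin. Exposed to test compound dilutions for 72 h at 37 °C under 90% N2/5% O2/5% CO2. LDH measured with Malstat reagent (30 min, room temperature), then NBT/PES for 1 h in the dark, stopped with 5% acetic acid, read at 650 nm. IC50 from dose-response curves.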

[4] = test system: C. neoformans ATCC90113; test: in vitro antifungal activity; type: cell-based, Cryptococcus neoformans; details: Cryptococcus neoformans; for IC50: ATCC90113, read-out: C. neoformans IC50; for MFC: ATCC90113, read-out: C. neoformans MFC; for MIC: ATCC90113, read-out: C. neoformans MIC
Method in brief: as §1

[5] = test system: C. albicans ATCC90028; test: in vitro antifungal activity; type: cell-based, Candida albicans; details: Candida albicans; for IC50: ATCC90028, read-out: C. albicans IC50; for MFC: ATCC90028, read-out: C. albicans MFC; for MIC: ATCC90028, read-out: C. albicans MIC
Method in brief: as §1

[6] = test system: SA (ATCC29213); test: in vitro antibacterial activity; type: cell-based; details: Staphylococcus aureus; for IC50: ATCC29213, read-out: IC50 (concentration that affords 50% growth inhibition), SA; for MBC: ATCC29213, read-out: MBC (minimum bactericidal concentration), SA; for MIC: ATCC29213, read-out: MIC, SA
Method in brief: (§2)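 Test compound serially diluted in 20% DMSO/saline and plated in duplicate, up to 20 μg/mL. Inoculum in cation-adjusted Mueller–Hinton broth, pH 7.3, set by OD630 to 5 × 10^5 CFU/mL. Incubated 16–20 h at 35 °C; 530 nm read before and after. IC50 is 50% growth inhibition; MIC is no detectable growth. MBC from clear wells subcultured on agar. Ciprofloxacin control.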

[7] = test system: M. intracellulare (ATCC23068); test: in vitro antibacterial activity, modified alamarBlue procedure; type: cell-based, Mycobacterium intracellulare; details: Mycobacterium intracellulare; for IC50: ATCC23068, read-out: IC50 (concentration that affords 50% growth inhibition), M. intracellulare; for MBC: ATCC23068, read-out: MBC (minimum bactericidal concentration), M. intracellulare; for MIC: ATCC23068, read-out: MIC, M. intracellulare
Method in brief: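 Modified alamarBlue microplate method. Test compound serially diluted in 20% DMSO/saline, duplicate wells, up to 20 μg/mL. Inoculum 2.0 × 10^6 CFU/mL in Middlebrook 7H9 with OADC, pH 7.3, containing 5% alamarBlue. Incubated 70–74 h at 37 °C, 10% CO2; fluorescence 544ex/590em read before and after. MIC: no blue-to-pink change. MBC by subculturing blue wells on agar. Ciprofloxacin control.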

[8] = test system: L. donovani promastigotes; test: in vitro antileishmanial activity, alamarBlue assay; type: cell-based, Leishmania donovani; details: Leishmania donovani, 48 h; for IC50: read-out: L. donovani IC50, promastigotes, 48 h; for IC90: read-out: L. donovani IC90, promastigotes, 48 h
[9] = test system: MRSA (ATCC33591); test: in vitro antibacterial activity; type: cell-based, methicillin-resistant Staphylococcus aureus; details: Staphylococcus aureus, ATCC33591|MRSA, read-out: MIC, MRSA
Method in brief: as §2

[10] = test system: P. falciparum (D6); test: in vitro antimalarial activity, plasmodial LDH; type: cell-based, Plasmodium falciparum; details: Plasmodium falciparum, D6, 72 h, read-out: P. falciparum (D6) IC50

| SMILES | cytotoxicity CTX [1] | IC50 [2] [µg/mL] | MFC [2] [µg/mL] | MIC [2] [µg/mL] | IC50 [3] [µg/mL] | IC50 [4] [µg/mL] | MFC [4] [µg/mL] | MIC [4] [µg/mL] | IC50 [5] [µg/mL] | MFC [5] [µg/mL] | MIC [5] [µg/mL] | IC50 [6] [µg/mL] | MBC [6] [µg/mL] | MIC [6] [µg/mL] | IC50 [7] [µg/mL] | MBC [7] [µg/mL] | MIC [7] [µg/mL] | IC50 [8] [µg/mL] | IC90 [8] [µg/mL] | MIC [9] [µg/mL] | further results |
| --- | --- | --- | --- | --- | --- | --- | --- | --- | --- | --- | --- | --- | --- | --- | --- | --- | --- | --- | --- | --- | --- |
| CCCCCCCOc1c(OC)cc(NC(C)CCCNC(=O)C(N)Cc2ccccc2)c2nc(C(C)(C)C)ccc12 (stereo not drawn) [compound 112, 2-Amino-N-(4-(2-tert-butyl-5-(heptyloxy)-6-methoxyquinolin-8-ylamino)pentyl)-3-phenylpropanamide] | NC (NC, not cytotoxic up to 4760 ng/mL (4.76 μg/mL)) | > 20 | > 20 | > 20 | 2.2 (≈ 3.81 µM) | 4.56 (≈ 7.91 µM) | 5 (≈ 8.67 µM) | 5 (≈ 8.67 µM) | > 20 | > 20 | > 20 | 4.06 (≈ 7.04 µM) | 10 (≈ 17.3 µM) | 10 (≈ 17.3 µM) | > 20 | > 20 | > 20 | 20 (≈ 34.7 µM) | 36 (≈ 62.4 µM) | 10 (≈ 17.3 µM) | IC50 [10]: 3.2 µg/mL (≈ 5.55 µM) |
| CCCCCCCOc1c(OC)cc(NC(C)CCCNC(=O)C(N)C(C)CC)c2nc(C(C)(C)C)ccc12 (stereo not drawn) [compound 114, 2-Amino-N-(4-(2-tert-butyl-5-(heptyloxy)-6-methoxyquinolin-8-ylamino)pentyl)-3-methylpentanamide] | NC (NC, not cytotoxic up to 4760 ng/mL (4.76 μg/mL)) | > 20 | > 20 | > 20 | 2.9 (≈ 5.34 µM) | 1.07 (≈ 1.97 µM) | 2.5 (≈ 4.61 µM) | 2.5 (≈ 4.61 µM) | 14.2 (≈ 26.2 µM) | > 20 | > 20 | 2.19 (≈ 4.03 µM) | 5 (≈ 9.21 µM) | 5 (≈ 9.21 µM) | 5.63 (≈ 10.4 µM) | 20 (≈ 36.8 µM) | 10 (≈ 18.4 µM) | 3.8 (≈ 7 µM) | 7 (≈ 12.9 µM) | 5 (≈ 9.21 µM) | IC50 [10]: 4.5 µg/mL (≈ 8.29 µM) |
| CCCCCCCOc1c(OC)cc(NC(C)CCCNC(=O)C(N)Cc2cc3ccccc3[nH]2)c2nc(C(C)(C)C)ccc12 (stereo not drawn) [compound 115, 2-Amino-N-(4-(2-tert-butyl-5-(heptyloxy)-6-methoxyquinolin-8-ylamino)pentyl)-3-(1H-indol-2-yl)propanamide] | NC (NC, not cytotoxic up to 4760 ng/mL (4.76 μg/mL)) | > 20 | > 20 | > 20 | 2.8 (≈ 4.55 µM) | 1.36 (≈ 2.21 µM) | 2.5 (≈ 4.06 µM) | 2.5 (≈ 4.06 µM) | > 20 | > 20 | > 20 | 4.56 (≈ 7.4 µM) | 10 (≈ 16.2 µM) | 10 (≈ 16.2 µM) | 8.74 (≈ 14.2 µM) | 20 (≈ 32.5 µM) | 10 (≈ 16.2 µM) | 19 (≈ 30.9 µM) | 32 (≈ 52 µM) | 5 (≈ 8.12 µM) | IC50 [10]: 3.3 µg/mL (≈ 5.36 µM) |
| CCCCCCCOc1c(OC)cc(NC(C)CCCNC(=O)C(N)CCSC)c2nc(C(C)(C)C)ccc12 (stereo not drawn) [compound 116, 2-Amino-N-(4-(2-tert-butyl-5-(heptyloxy)-6-methoxyquinolin-8-ylamino)pentyl)-4-(methylthio)butanamide] | NC (NC, not cytotoxic up to 4760 ng/mL (4.76 μg/mL)) | > 20 | > 20 | > 20 | 3.2 (≈ 5.71 µM) | 1.29 (≈ 2.3 µM) | 10 (≈ 17.8 µM) | 10 (≈ 17.8 µM) | > 20 | > 20 | > 20 | 4.07 (≈ 7.26 µM) | 10 (≈ 17.8 µM) | 10 (≈ 17.8 µM) | > 20 | > 20 | > 20 | 4.1 (≈ 7.31 µM) | 12 (≈ 21.4 µM) | 5 (≈ 8.92 µM) | IC50 [10]: 4.76 µg/mL (≈ 8.49 µM) |
| CCCCCCCCOc1c(OC)cc(NC(C)CCCNC(=O)C(N)C(C)CC)c2nc(C(C)(C)C)ccc12 (stereo not drawn) [compound 119, 2-Amino-N-(4-(2-tert-butyl-6-methoxy-5-(octyloxy)quinolin-8-ylamino)pentyl)-3-methylpentanamide] | NC (NC, not cytotoxic up to 4760 ng/mL (4.76 μg/mL)) | > 20 | > 20 | > 20 | > 4.76 | 2.87 (≈ 5.15 µM) | 10 (≈ 18 µM) | 10 (≈ 18 µM) | > 20 | > 20 | > 20 | 5.03 (≈ 9.03 µM) | > 20 | > 20 | > 20 | > 20 | > 20 | 6.04 (≈ 10.8 µM) | 26.9 (≈ 48.4 µM) | > 20 | IC50 [10]: > 4.76 µg/mL |
| CCCCCCCCOc1c(OC)cc(NC(C)CCCNC(=O)C(N)CCSC)c2nc(C(C)(C)C)ccc12 (stereo not drawn) [compound 120, 2-Amino-N-(4-(2-tert-butyl-6-methoxy-5-(octyloxy)quinolin-8-ylamino)pentyl)-4-(methylthio)butanamide] | NC (NC, not cytotoxic up to 4760 ng/mL (4.76 μg/mL)) | > 20 | > 20 | > 20 | 0.15 (≈ 0.261 µM) | 2.74 (≈ 4.77 µM) | 5 (≈ 8.7 µM) | 5 (≈ 8.7 µM) | > 20 | > 20 | > 20 | 11.7 (≈ 20.3 µM) | > 20 | 20 (≈ 34.8 µM) | 20 (≈ 34.8 µM) | > 20 | > 20 | 6.99 (≈ 12.2 µM) | 26.4 (≈ 46 µM) | 20 (≈ 34.8 µM) | IC50 [10]: 0.16 µg/mL (≈ 0.278 µM) |
| CCCCCCCCOc1c(OC)cc(NC(C)CCCNC(=O)C(N)Cc2cc3ccccc3[nH]2)c2nc(C(C)(C)C)ccc12 (stereo not drawn) [compound 122, 2-Amino-N-(4-(2-tert-butyl-6-methoxy-5-(octyloxy)quinolin-8-ylamino)pentyl)-3-(1H-indol-2-yl)propanamide] | NC (NC, not cytotoxic up to 4760 ng/mL (4.76 μg/mL)) | > 20 | > 20 | > 20 | > 4.76 | 6.8 (≈ 10.8 µM) | > 20 | 20 (≈ 31.8 µM) | > 20 | > 20 | > 20 | 12 (≈ 19 µM) | > 20 | 20 (≈ 31.8 µM) | > 20 | > 20 | > 20 | 9.32 (≈ 14.8 µM) | 25.7 (≈ 40.8 µM) | 20 (≈ 31.8 µM) | IC50 [10]: > 4.76 µg/mL |
| CCCCCCCCOc1c(OC)cc(NC(C)CCCNC(=O)C2CCCN2)c2nc(C(C)(C)C)ccc12 (stereo not drawn) [compound 123, N-(4-(2-tert-Butyl-6-methoxy-5-(octyloxy)quinolin-8-ylamino)pentyl)pyrrolidine-2-carboxamide] | NC (NC, not cytotoxic up to 4760 ng/mL (4.76 μg/mL)) | > 20 | > 20 | > 20 | > 4.76 | 2.89 (≈ 5.34 µM) | 5 (≈ 9.25 µM) | 5 (≈ 9.25 µM) | > 20 | > 20 | > 20 | 10.4 (≈ 19.3 µM) | 20 (≈ 37 µM) | 20 (≈ 37 µM) | > 20 | > 20 | > 20 | 12.4 (≈ 22.9 µM) | 38.4 (≈ 71 µM) | 10 (≈ 18.5 µM) | IC50 [10]: > 4.76 µg/mL |
